SMILES strings stand for the structures.

This series can be described thus: Toxicity liver stage against HepG2, at 10uM. Further details: test concentration 10 uM, cell line HepG2-A16-CD81EGFP. In kind it is cell-based. The following applies: human, HepG2-A16-CD81EGFP cells; read-out: INHIBITION
The essentials: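 Uninfected HepG2-A16-CD81EGFP cells, 3 × 10^3 per well, 1536-well, plated on prespotted compound at 10 μM final, parasite-free screening media added to match infected plates; puromycin 10 μM positive, DMSO 0.5% negative; run in parallel with 48 h PbLuc assay at 37 °C, 5% CO2; viability by CellTiter-Glo luminescence, normalized to controls.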
As to `COCc1noc(-c2nn(-c3ccc(F)c(F)c3)c3c2CCC3)n1`, the cytotoxicity at 10 µM is -2.75%. In the case of `CNS(=O)(=O)c1cccc(C(C)NCc2ccc(F)cc2F)c1` (configuration not stated), the cytotoxicity at 10 µM amounted to 12.8%. Take `O=C(Cc1ccc2c(c1)CCC2)NC1CCN(Cc2ccccc2)CC1`: the cytotoxicity at 10 µM amounted to 1.88%. The figure for `CC(C)(C)c1ccn(C2(C(=O)O)CCN(c3nccc(N)n3)CC2)n1` is -6.69%; for `Cn1nc2c(cc1=O)CN(CCc1nc3ccccc3c(=O)[nH]1)CC2` it is -10.9%. Take `CN(C)c1cnn(CC(=O)N2CCCCCC2)c(=O)c1`: the cytotoxicity at 10 µM was -10.6%.

Regarding `Cc1cccc(=O)n1CCC(=O)N1CCC2(CC1)OCCCC2O` (configuration not stated), the cytotoxicity at 10 µM was -1.95%. On to `COCCC(C)NC(=O)c1cc(Br)c2c(c1)OCCO2` (configuration not stated), for which the cytotoxicity at 10 µM was -13.4%. The figure for `c1ccc(-c2nnc(N3CCCC4(CCOC4)C3)s2)cc1` (configuration not stated) is -2.37%; for `O=C(Nc1ccccc1)C1CCN(C(=O)COc2ccccc2F)CC1` it is 8.94%. The figure for `Cc1cnn(CC2CCCN2C(=O)c2ccc3c(c2)nnn3C)c1` (configuration not stated) is 18.4%; for `CC(NC(=O)N1CCS(=O)(=O)CC1)c1c(F)cccc1Cl` (configuration not stated) it is 3.54%. On to `CSCC(C)(O)CNS(=O)(=O)c1ccc(Br)cc1` (configuration not stated), for which the cytotoxicity at 10 µM was -1.61%.

Take `CC(Nc1ncnc2c1CCNCC2)c1nc2c(s1)CCCC2` (configuration not stated): the cytotoxicity at 10 µM came out at 1.28%. In the case of `CC(C)C(C)NC(=O)Nc1ccc(CS(=O)(=O)C(C)C)cc1` (configuration not stated), the cytotoxicity at 10 µM was -1.28%. The figure for `Cc1cc(CSc2ccccn2)on1` is 8.4%; for `O=C1NCCN(Cc2ccccc2)C1CC(=O)N1CCc2n[nH]cc2C1` (configuration not stated) it is -6.73%; for `CNC(=O)C(NC(=O)c1nccn2ccnc12)c1ccc(F)c(F)c1` (configuration not stated) it is -12.6%. For the compound `Cc1cccc(CN2CCCC(O)(CNCc3cccc(F)c3)C2=O)c1` (configuration not stated), the cytotoxicity at 10 µM was -12.1%. The figure for `CCOC(C)c1nc(CN2CCC(CNC(C)=O)CC2)cs1` (configuration not stated) is -15%. The figure for `Cc1ccc(CN2CCC(Cc3nnc(CO)n3C)CC2)cc1C` is 5.19%; for `O=c1oc(-c2ccc(F)cc2)nn1CC1CCCCO1` (configuration not stated) it is 2.35%. The figure for `CS(=O)(=O)N1CCC2(CCCN(c3ncc(F)cn3)C2)C1` (configuration not stated) is 5.19%; for `Cc1ccc(-c2nc(C(=O)N3CCCC(C(N)=O)C3)cs2)c(C)c1` (configuration not stated) it is -2.9%; for `Cc1nc(-c2cnn(C)c2)nc2c1CN(C(=O)c1cccn1C)CC2` it is 4.87%.

Regarding `COCc1cc(CNC(=O)c2cc(NC(C)=O)ccc2Cl)n[nH]1`, the cytotoxicity at 10 µM amounted to 5.3%. As for `CCCc1nc(C(=O)NC(COC)c2ccnn2C)cs1` (configuration not stated), the cytotoxicity at 10 µM was -2.37%. For `CC(=O)N1CCN(c2cc(C)ncn2)CC(CO)C1` (configuration not stated), the cytotoxicity at 10 µM worked out at 2.94%. Consider `O=C(NC(c1ccccc1)c1cccnc1)C1CC1` (configuration not stated), for which the cytotoxicity at 10 µM is 2.99%.

For the compound `Cc1nc(N2CCCC2)nc2c1CCN(C(=O)NC1CCCC1)CC2`, the cytotoxicity at 10 µM worked out at 3.8%. For `O=c1[nH]c(N2CCCCC2)nc2c1CCN(Cc1cccnc1)C2`, the cytotoxicity at 10 µM was -3.07%. Take `COc1ccc(N2CCN(C(=O)OC(C)(C)C)C(C(=O)O)C2)cc1` (configuration not stated): the cytotoxicity at 10 µM was -0.318%.

`Cc1cc(C)c(C#N)c(NCCSc2nncn2C)n1`: the cytotoxicity at 10 µM was -1.01%. Consider `CNC(=O)[C@@]12CCC3(CCN(S(C)(=O)=O)CC3)[C@@H]1CN(S(C)(=O)=O)C2`, for which the cytotoxicity at 10 µM is -16.1%. As to `O=C(CN1CCCCC1Cn1cncn1)NCCC1=CCCCC1` (configuration not stated), the cytotoxicity at 10 µM was -7.59%. Turning to `c1cnc(N2CCCC(c3cncc(-n4ccnc4)n3)C2)nc1` (configuration not stated), the cytotoxicity at 10 µM is -11.8%. The figure for `Cc1nc(-c2ccccc2F)sc1C(=O)N1CCC(=O)CC1` is -7.42%; for `COc1ccnc(N(C)Cc2c(C)noc2C)n1` it is -3.84%; for `Cc1cc(C)n(CC2CCCN2Cc2c(C)noc2C)n1` (configuration not stated) it is -4.08%.

Regarding `O=C(c1cc(C2CC2)nc2onc(-c3ccccc3)c12)N1CCOCC1`, the cytotoxicity at 10 µM is -40.5%. The figure for `Cc1nnc([C@@H]2CC[C@@H]3[C@@H](CCN3C3CCC3)O2)o1` is 8.19%; for `CSc1cccc(CN2CCC(CCC(=O)NC3CC3)CC2)c1` it is 1.28%; for `CC(=O)N(Cc1ncc(C)o1)C1CCN(CCc2cccs2)C1` (configuration not stated) it is -8.85%. In the case of `CC(C)c1noc(CN2CCN(CCO)CC2)n1`, the cytotoxicity at 10 µM was -5.57%. `O=C(COc1ccc2c(c1)CCC2)NCc1ccco1`: the cytotoxicity at 10 µM worked out at 2.98%. As to `COCCNC(=O)CSCc1nc(O)c2cc(C(C)C)sc2n1`, the cytotoxicity at 10 µM was -3.46%. As for `CC(=O)N1CC[C@]2(O)CCN(Cc3nc(C)c[nH]3)C[C@@H]2C1`, the cytotoxicity at 10 µM is -5.79%. Consider `O=C(c1ccc[nH]1)N1CCCn2c(CNC3CCC3)nnc2C1`, for which the cytotoxicity at 10 µM was -105%. In the case of `CCCc1cc(N2CCC(NCC3(O)CCN(C)CC3)CC2)nc(C)n1`, the cytotoxicity at 10 µM was -16.1%. For `Nc1nc2c(c(N3CCCC(CN4CCCC4=O)C3)n1)CCNCC2` (configuration not stated), the cytotoxicity at 10 µM was 14.6%.

For `O=C(C1CC=CC1)N1CCc2ncnc(-c3ccncc3)c2CC1`, the cytotoxicity at 10 µM turned out to be 2.31%. As to `Cc1ccc(CN2CCO[C@@H]3C[C@@H](C(=O)NC(C)C)C[C@H]32)o1`, the cytotoxicity at 10 µM stood at 6.1%. The figure for `CN(CCCc1cc(-c2ccc(F)cc2)n[nH]1)C(=O)CCn1cncn1` is -137%. The figure for `CN1CC(C(=O)NC(C)(C)CNC(=O)OC(C)(C)C)CC1=O` (configuration not stated) is -3.88%; for `CN(Cc1ccccn1)C(C(=O)O)c1ccc2c(c1)OCO2` (configuration not stated) it is 1.16%. For `COc1ccc(CCN2C(=O)O[C@@H]3CN(C4CCOCC4)C[C@@H]32)cc1`, the cytotoxicity at 10 µM is 6.86%.

With `Cc1csc(NC(=O)[C@@H]2C[C@H]3[C@H](CCN3S(C)(=O)=O)O2)n1`, the cytotoxicity at 10 µM worked out at 1.64%. Regarding `CN(Cc1cc(=O)c(O)co1)C1CCN(c2ccc(F)cc2)CC1`, the cytotoxicity at 10 µM is -3.73%. As to `COCCN1CCN(c2cccc(C)n2)Cc2ccc(C)nc21`, the cytotoxicity at 10 µM is -106%. The figure for `CN(C)C(=O)CN1CCC2(CCN(S(=O)(=O)C3CC3)CC2)C1=O` is 6.32%; for `Cc1noc(C)c1S(=O)(=O)N(CC(N)=O)CC(C)C` it is -6.46%. The figure for `CC(C)Nc1ccnc(-c2ccnc3c2ccn3C)n1` is -5.2%. Turning to `c1cnc(OCc2nnc3n2CCN(CC2CCOCC2)C3)nc1`, the cytotoxicity at 10 µM turned out to be 4.95%. Regarding `c1coc(CN2CCC(c3ccc4c(c3)OCO4)CC2)c1`, the cytotoxicity at 10 µM was -1.55%. As for `Cc1cnn(CCC(=O)Nc2cccnc2N2CCC(CO)CC2)c1`, the cytotoxicity at 10 µM is -2%. Consider `c1csc(CN2CCC3(CC2)CCN(CC2CC2)CC3)n1`, for which the cytotoxicity at 10 µM came to 3.17%.

For `Cc1ccc(CN2Cc3ccnn3CC(C(=O)NCC3CC3)C2)o1` (configuration not stated), the cytotoxicity at 10 µM was -15.9%. Turning to `Cc1ccccc1CNC(=O)CN1CCCC(Cc2nccn2C)C1` (configuration not stated), the cytotoxicity at 10 µM was -15.4%. Consider `CC(C)(C)c1n[nH]cc1CN1CCc2nc3ccsc3c(=O)n2CC1`, for which the cytotoxicity at 10 µM was 6.12%.

For the compound `CCn1cnnc1CNC(=O)NCC(O)c1ccc(OC)cc1` (configuration not stated), the cytotoxicity at 10 µM was 5.66%. Turning to `Cn1nnnc1SC1CCCN(c2cccc(F)c2)C1=O` (configuration not stated), the cytotoxicity at 10 µM was found to be 3.85%. The figure for `Cc1cc(C)cc(CCC(=O)NC(C)c2nnn[nH]2)c1` (configuration not stated) is 0.686%; for `CC(C(=O)O)N1CC2(CCC1=O)CCN(CCSc1ccccc1)CC2` (configuration not stated) it is 2.57%.

As for `CN1C(=O)C2(CCN(CCO)C2)c2ccccc21` (configuration not stated), the cytotoxicity at 10 µM is 5.84%. In the case of `COc1ccc(Cn2cc(C(=O)N(C)Cc3ccn[nH]3)nn2)cc1`, the cytotoxicity at 10 µM stood at 8.95%.

Turning to `OC[C@H]1CN(Cc2c(Cl)cncc2Cl)C[C@H]1CN1CCCCCC1`, the cytotoxicity at 10 µM is -112%. For the compound `CN(C)CCNC(=O)CC1CCN(c2cccnn2)CC1`, the cytotoxicity at 10 µM was determined as 6.04%. The figure for `Cc1ccc(C)c(CC(=O)NC2(C#N)CCOCC2)c1` is 6.31%; for `c1nc(N2CCCC2)ncc1CN1CCCC(CN2CCCCC2)C1` (configuration not stated) it is -5.45%; for `O=C(Nc1ccccc1)C1CN(Cc2ccsc2)CC12CCOCC2` (configuration not stated) it is 6.58%.

Turning to `CCc1ccsc1C(=O)NCCn1nc2ccccn2c1=O`, the cytotoxicity at 10 µM is -12.2%. `CN(CC(N)=O)CC(=O)N(C1=CCCCC1)C1CC1`: the cytotoxicity at 10 µM is -3.85%. For `CN(Cc1cscn1)Cc1cc2c(cc1Br)OCO2`, the cytotoxicity at 10 µM is -4%. `CC(C)(O)CCc1cccc(C(=O)NCc2cnn3cccnc23)c1`: the cytotoxicity at 10 µM is -44.8%. In the case of `O=C(NC1(c2nc(C3CC3)no2)CCCCC1)c1cccnc1O`, the cytotoxicity at 10 µM is -8.92%. The figure for `Cc1noc(C)c1CN1CCC2(CC1)CC(Oc1cccnc1)CO2` (configuration not stated) is 17.8%; for `O=C(N1CCCC1)N1CCn2c(Cn3cccn3)cnc2C1` it is -69.1%; for `O=C(CN1CCNC1=O)N1CCc2nnc(-c3ccccc3)n2CC1` it is -46.1%. Turning to `CCC(C)N(C)S(=O)(=O)c1ccc(CCNC(C)=O)s1` (configuration not stated), the cytotoxicity at 10 µM was -3.45%. Take `CCc1ccc(CN2CCC(CNC(=O)c3ccc(C)nc3)C2)nc1` (configuration not stated): the cytotoxicity at 10 µM stood at 7.78%. On to `COCc1cnc2n1CCN(C(=O)c1cnc3ccccc3c1)C2C` (configuration not stated), for which the cytotoxicity at 10 µM was -110%. The figure for `Cc1ccnc(OC[C@@]23CCO[C@@H]2CCN(S(C)(=O)=O)C3)n1` is 9.34%. With `O=C(O)c1ccccc1CN1CCC2(Cc3ccccc3CNC2=O)C1` (configuration not stated), the cytotoxicity at 10 µM was 8.21%. Take `Cc1nc(N2C[C@@H](CN3CCCCC3)[C@@H](CO)C2)c2sccc2n1`: the cytotoxicity at 10 µM was -5.12%. Consider `COCc1nn(Cc2ccc(Br)s2)c(=O)o1`, for which the cytotoxicity at 10 µM came to 1.99%.

Take `COc1c(CNC(c2ccccc2)c2nccn2C)c(C)nn1C` (configuration not stated): the cytotoxicity at 10 µM is -3.16%.

Regarding `Cc1cc(CNc2ccc(-c3nc(C4CC4)no3)cn2)no1`, the cytotoxicity at 10 µM was determined as 2.55%.

The record behind these values is ChEMBL document CHEMBL4513216, “Probing the Open Global Health Chemical Diversity Library for Multistage-Active Starting Points for Next-Generation Antimalarials” (ACS Infect Dis, 2020).
